The record followed here is ChEMBL document CHEMBL4342502, “Synthesis and Antichlamydial Activity of Molecules Based on Dysregulators of Cylindrical Proteases” (J Med Chem, 2020).

Activity calls are given as the source filed them. No cut-off for these calls is given here.

Series [1] relates to Chlamydia trachomatis. The series is described as follows: Anti-chlamydial activity against Chlamydia trachomatis Serovar LGV-L2 infected in Hep2 cells assessed as inhibition of chlamydial inclusion at 50 ug/ml treated at 8 hrs post infection and measured at 24 hrs post-infection by immunofluorescence assay. The class given is functional, organism-based. The procedure, abridged: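 HEp-2 cells infected with C. trachomatis serovar L2. Compounds at 50 μg/mL added 8 hpi; inclusion number and size assessed by immunofluorescence at 24 hpi against untreated cells. Cell morphology and viability checked by phase-contrast microscopy.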

Series [2] in a line: Activation of recombinant human C-terminal 6xHis-tagged ClpP expressed in Escherichia coli assessed as induction of casein degradation at 0.1 to 1 uM using FITC-labelled casein as substrate pretreated with enzyme for 30 mins followed by substrate addition and measured every 3 mins for 3 hrs in absence of AAA+ chaperone by fluorescence based tecan-plate reader assay. The procedure, abridged: (§1)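 Recombinant C-terminal His6-tagged ClpP, expressed in a clpAPX-null E. coli strain and purified (mammalian ClpP without mitochondrial signal, codon-optimized). ClpP at 1 or 0.1 μM (E. coli), 1 μM (human, mouse) or 6 μM (chlamydial ClpP1 and ClpP2) preincubated with compound or DMSO, 30 min, 32 °C, in HEPES pH 7.6/KCl/MgCl2/DTT/glycerol buffer. 20 μM FITC-casein then added. Fluorescence (ex 490/em 525 nm) read every 3 min for 3 h. At least three runs on at least two protein preparations.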

A short description of series [3]: Activation of recombinant mouse C-terminal 6xHis-tagged ClpP expressed in Escherichia coli assessed as induction of casein degradation at 0.1 to 1 uM using FITC-labelled casein as substrate pretreated with enzyme for 30 mins followed by substrate addition and measured every 3 mins for 3 hrs in absence of AAA+ chaperone by fluorescence based tecan-plate reader assay. The procedure, abridged: as §1

The target of series [4] is ATP-dependent Clp protease proteolytic subunit (Escherichia coli (strain K12)) (UniProt P0A6G7). As to the kind of experiment: Activation of recombinant Escherichia coli ClpP assessed as induction of casein degradation at 0.1 to 1 uM using FITC-labelled casein as substrate pretreated with enzyme for 30 mins followed by substrate addition and measured every 3 mins for 3 hrs in absence of AAA+ chaperone by fluorescence based tecan-plate reader assay. The procedure, abridged: as §1

The subject of series [5] is Staphylococcus aureus. The series is described as follows: Antibacterial activity against Staphylococcus aureus JE2 assessed as bacterial growth inhibition at 32 ug/ml measured after 16 hrs by broth microdilution method. The class given is functional, organism-based. The procedure, abridged:
(§2)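 Broth microdilution in Mueller Hinton broth, triplicate. Direct colony suspension at 1.5 x 10^8 CFU/mL diluted to ~10^5 CFU/mL. Serial dilutions made from DMSO stocks at 1 mg/mL; vancomycin positive control, blank medium negative control. Incubated 16 h at optimum temperature. MIC is the lowest concentration without visible growth at 600 nm; mean of triplicate determinations.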
(Dilution methods test growth across graded concentrations, often in twofold steps.)

For series [6], the system named is Staphylococcus aureus. The series is described as follows: Antibacterial activity against methicillin-resistant Staphylococcus aureus ATCC 43300 assessed as bacterial growth inhibition at 32 ug/ml measured after 16 hrs by broth microdilution method. Type of series: functional, organism-based.
Series [7] has as its system Escherichia coli. As to the kind of experiment: Antibacterial activity against Escherichia coli ATCC 25922 assessed as bacterial growth inhibition at 32 ug/ml measured after 16 hrs by broth microdilution method. Type of series: functional, organism-based.
Series [8] has as its system Escherichia coli. As to the kind of experiment: Antibacterial activity against Escherichia coli K12 assessed as bacterial growth inhibition at 32 ug/ml measured after 16 hrs by broth microdilution method. The class given is functional, organism-based. The note with it: K-12. The procedure, abridged: as §2
The next series relates to Pseudomonas aeruginosa. As to the kind of experiment: Antibacterial activity against Pseudomonas aeruginosa ATCC 27853 assessed as bacterial growth inhibition at 32 ug/ml measured after 16 hrs by broth microdilution method. Type of series: functional, organism-based.
A further series concerns Klebsiella pneumoniae. As to the kind of experiment: Antibacterial activity against Klebsiella pneumoniae ATCC 700603 assessed as bacterial growth inhibition at 32 ug/ml measured after 16 hrs by broth microdilution method. Type of series: functional, organism-based.
Another series concerns Acinetobacter baumannii. As to the kind of experiment: Antibacterial activity against Acinetobacter baumannii ATCC 19606 assessed as bacterial growth inhibition at 32 ug/ml measured after 16 hrs by broth microdilution method. The note with it: ATCC 19606 = CIP 70.34 = JCM 6841. The class given is functional, organism-based.
Another series has as its system Candida albicans. As to the kind of experiment: Antifungal activity against Candida albicans ATCC 90028 assessed as fungal growth inhibition at 32 ug/ml measured after 16 hrs by broth microdilution method. Type of series: functional, organism-based.
A further series concerns Cryptococcus neoformans. The series is described as follows: Antifungal activity against Cryptococcus neoformans var. grubii H99 ATCC […] as fungal growth inhibition at 32 ug/ml measured after 16 hrs by broth microdilution method. Type of series: functional, organism-based. The note with it: var. grubii H99 ATCC 208821.
Series [9] in a line: Toxicity in Drosophila melanogaster assessed as survival rate at 0.25 to 1 mM. The note with it: 1000 µM. Put shortly:
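Drosophila SMART assay using third-instar larvae (72 ± 4 h) from ST and HB crosses. Larvae exposed in hydrated instant mashed-potato medium at 0.25, 0.5 and 1.0 mM final. Vehicle control: water with 1% Tween-80 and 3% ethanol. Survival of treated groups compared statistically with the vehicle control.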

Series [10] concerns Staphylococcus aureus. The series is described as follows: Antibacterial activity against Staphylococcus aureus JE2 assessed as bacterial death up to 256 ug/ml measured after 16 hrs by broth microdilution method. Type of series: functional, organism-based. The procedure, abridged: as §2
Series [11] concerns Escherichia coli. The series is described as follows: Antibacterial activity against Escherichia coli K12 assessed as bacterial death up to 256 ug/ml measured after 16 hrs by broth microdilution method. The class given is functional, organism-based. The note with it: K-12. The procedure, abridged: as §2
In series [12] the test system is Chlamydia trachomatis. As to the kind of experiment: Anti-chlamydial activity against Chlamydia trachomatis Serovar LGV-L2 infected in Hep2 cells assessed as reduction in chlamydial infectivity by measuring decrease in inclusion forming units at 50 ug/ml treated at 8 hrs post-infection and 24 hrs later re-infecting fresh Hep2 cells monolayer with infected cells and measured at 24 hrs post re-infection by immunofluorescence staining based microscopy analysis. Type of series: functional, organism-based. Put shortly: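 HEp-2 cells in DMEM with 10% FBS, infected with C. trachomatis L2 at MOI 1. Compounds added 8 hpi in triplicate; DMSO stocks at 50 mg/mL. At 24 hpi lysates collected in sucrose storage medium, frozen at −80 °C, and used to infect fresh HEp-2 monolayers in 10-fold dilutions. After 24 h, stained with goat anti-MOMP and Alexa488 secondary. Inclusions counted in 15 fields at 20x; IFU = mean count per field corrected for dilution.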

The subject of another series is HaCaT. The series is described as follows: Cytotoxicity against immortal human HaCaT cells assessed as reduction in cell viability at 50 ug/ml after 24 hrs by CCK-8 assay. Type of series: cell-based. The procedure, abridged: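 HeLa 229 and HaCaT cells in DMEM with 10% FBS and 1% penicillin/streptomycin, 37 °C, 5% CO2, seeded at 5000 cells/well. Next day treated with 50 μg/mL in triplicate, with matching DMSO controls. After 24 h, CCK-8 added for 2 h; corrected absorbance read at 450 nm.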
(In general: Tetrazolium dyes change colour on reduction, which living cells bring about.)

Series [13] is described as follows: Mutagenicity in Drosophila melanogaster somatic cells assessed as frequency of clone formation in HB crosses at 0.25 to 1 mM by SMART assay. The class given is ADME. The note with it: 1000 µM. Put shortly: (§3)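 Drosophila SMART wing-spot assay, ST and HB crosses. Third-instar larvae (72 ± 4 h) placed on hydrated instant mashed potato medium containing compound at 0.25, 0.5 or 1.0 mM final. Negative control: water with 1% Tween-80 and 3% ethanol. Statistics by Frei and Würgler two-sided U test, P≤0.05.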

A short description of series [14]: Mutagenicity in Drosophila melanogaster somatic cells assessed as frequency of clone formation in ST crosses at 0.25 to 1 mM by SMART assay. The class given is ADME. The note with it: 1000 µM. The procedure, abridged:
as §3

Chain of ATP-dependent Clp protease proteolytic subunit (Escherichia coli (strain K12)) (P0A6G7 whole entry): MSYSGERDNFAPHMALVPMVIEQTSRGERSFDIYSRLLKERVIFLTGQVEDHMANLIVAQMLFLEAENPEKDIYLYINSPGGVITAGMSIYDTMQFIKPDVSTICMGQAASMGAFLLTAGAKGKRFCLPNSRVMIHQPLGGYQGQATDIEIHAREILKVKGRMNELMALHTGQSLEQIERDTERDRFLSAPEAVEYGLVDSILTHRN

Regarding `CC(C)(C(=O)NCCSc1ccc(Cl)cc1)S(=O)(=O)c1ccccc1`, the inhibition result in the series on Chlamydia trachomatis [1], with Staphylococcus aureus [5], with Staphylococcus aureus [6], with Escherichia coli [7], in the series with Escherichia coli [8] and in the series on Pseudomonas aeruginosa was “inactive” throughout. For the same compound, the inhibition result in the series with Klebsiella pneumoniae, with Acinetobacter baumannii, in the series on Candida albicans and in the series on Cryptococcus neoformans was “inactive” each time. Further, the Activity result in series [2] and in [3] was “Not Active” in each case. Besides, the outcome in series [4] was inactive.

Take `CC(C)(C(=O)NCCSc1ccccc1Cl)S(=O)(=O)c1ccccc1`: the inhibition entry with Chlamydia trachomatis [1] was “inactive”. Moreover, the Activity entry in series [2] and in [3] was “Not Active” in each case. Also, in [4], the result was inactive.

As to `CC(C)(C(=O)NCCOc1ccccc1Cl)S(=O)(=O)c1ccccc1`, the inhibition result with Chlamydia trachomatis [1], in the series on Staphylococcus aureus [5], in the series with Staphylococcus aureus [6], in the series with Escherichia coli [7], in the series on Escherichia coli [8] and in the series on Pseudomonas aeruginosa was “inactive” each time. In addition, the inhibition entry with Klebsiella pneumoniae, in the series on Acinetobacter baumannii, in the series on Candida albicans and in the series on Cryptococcus neoformans was “inactive” each time. Also, the Activity result in series [9] is “Non-Toxic”.

As for `NCCBr`, the inhibition result with Staphylococcus aureus [5], with Staphylococcus aureus [6], in the series with Escherichia coli [7], with Escherichia coli [8], in the series with Pseudomonas aeruginosa and with Klebsiella pneumoniae was “inactive” throughout. Also, the inhibition entry with Acinetobacter baumannii, in the series with Candida albicans and in the series on Cryptococcus neoformans was “inactive” throughout. For the same compound, the result with Staphylococcus aureus [10] and with Escherichia coli [11] was inactive.

In the case of `Cc1ccccc1N1CCN(C(=O)C(C)(C)S(=O)(=O)c2ccc(C(F)(F)F)cn2)CC1`, the inhibition entry in the series on Chlamydia trachomatis [1] and in the series with Chlamydia trachomatis [12] was “Active” throughout. Moreover, the inhibition entry in the series on Staphylococcus aureus [5], in the series with Staphylococcus aureus [6], in the series on Escherichia coli [7], in the series on Escherichia coli [8], in the series with Pseudomonas aeruginosa and in the series with Klebsiella pneumoniae was “inactive” throughout. Moreover, the inhibition entry in the series on Acinetobacter baumannii, in the series on Candida albicans and with Cryptococcus neoformans was “inactive” throughout. In addition, the result with Staphylococcus aureus [10] and in the series on Escherichia coli [11] was inactive.

For `CC(C)(C(=O)NCCOc1ccccc1Cl)S(=O)(=O)c1ccc(C(F)(F)F)cn1`, the inhibition entry in the series with Chlamydia trachomatis [1] was “Active”. For the same compound, the inhibition entry with Staphylococcus aureus [5], in the series on Staphylococcus aureus [6], with Escherichia coli [7], in the series with Escherichia coli [8], with Pseudomonas aeruginosa and in the series with Klebsiella pneumoniae was “inactive” throughout. Moreover, the inhibition result in the series with Acinetobacter baumannii, in the series with Candida albicans and in the series with Cryptococcus neoformans was “inactive” throughout. Moreover, the result with Staphylococcus aureus [10] and in the series with Escherichia coli [11] was inactive.

Regarding `Cc1ccc(CN2CCN(C(=O)C(C)(C)S(=O)(=O)c3ccc(C(F)(F)F)cn3)CC2)cc1`, the inhibition result with Chlamydia trachomatis [1] was “Active”. Also, the inhibition entry with Staphylococcus aureus [5], in the series on Staphylococcus aureus [6], with Escherichia coli [7], in the series with Escherichia coli [8], in the series with Pseudomonas aeruginosa and in the series with Klebsiella pneumoniae was “inactive” each time. The inhibition entry with Acinetobacter baumannii, in the series on Candida albicans and in the series on Cryptococcus neoformans was “inactive” each time. In addition, the outcome in the series on Staphylococcus aureus [10] and with Escherichia coli [11] was inactive. Moreover, the Activity result in the series on HaCaT is “Non-Toxic”.

Turning to `CC(C)(C(=O)N1CCN(Cc2cccc(Cl)c2)CC1)S(=O)(=O)c1ccc(C(F)(F)F)cn1`, the Activity entry in series [13], in [14] and in [9] was “Non-Toxic” in each case. Moreover, the inhibition entry in the series with Chlamydia trachomatis [1] and in the series with Chlamydia trachomatis [12] was “Active” each time. In addition, the inhibition result in the series with Staphylococcus aureus [5], with Staphylococcus aureus [6], with Escherichia coli [7], in the series on Escherichia coli [8], in the series on Pseudomonas aeruginosa and with Klebsiella pneumoniae was “inactive” in each case. In addition, the inhibition entry in the series on Acinetobacter baumannii, in the series on Candida albicans and with Cryptococcus neoformans was “inactive” throughout.

As for `CC(C)(C(=O)NCCSc1ccccc1Cl)S(=O)(=O)c1ccc(C(F)(F)F)cc1`, in the series on Chlamydia trachomatis [1], the inhibition entry was “Active”. For the same compound, the inhibition entry in the series on Staphylococcus aureus [5], in the series with Staphylococcus aureus [6], in the series with Escherichia coli [7], in the series on Escherichia coli [8], in the series with Pseudomonas aeruginosa and in the series with Klebsiella pneumoniae was “inactive” throughout. The inhibition entry with Acinetobacter baumannii, in the series on Candida albicans and in the series with Cryptococcus neoformans was “inactive” in each case.

In the case of `CC(C)(C(=O)NCCSc1ccc(Cl)cc1)S(=O)(=O)c1ccc(C(F)(F)F)cc1`, the inhibition entry in the series with Chlamydia trachomatis [1] was “Active”. Further, the inhibition result in the series with Staphylococcus aureus [5], with Staphylococcus aureus [6], in the series with Escherichia coli [7], with Escherichia coli [8], in the series on Pseudomonas aeruginosa and in the series on Klebsiella pneumoniae was “inactive” in each case. Also, the inhibition entry in the series on Acinetobacter baumannii, in the series on Candida albicans and with Cryptococcus neoformans was “inactive” throughout.
